Data reported in ChEMBL document CHEMBL1132346, “New type of febrifugine analogues, bearing a quinolizidine moiety, show potent antimalarial activity against Plasmodium malaria parasite” (J Med Chem, 1999).
Several values for one entry are separate records, joined by “and”; a condition that tells them apart may be missing. Equal entries are not always repeated.

Legend:
[1] = test system: Plasmodium berghei; assay: In vivo antimalarial activity against Plasmodium berghei infected mice (Mus musculus) by intraperitoneal dose; type: functional
[2] = test system: Mus musculus; assay: Compound was tested for antimalarial activity against mice (Mus musculus) malaria parasite Plasmodium berghei in vivo and the samples were administarted intraperitoneally.; type: functional; details: for ED50: ip
[3] = test system: Plasmodium falciparum; assay: In vitro antimalarial activity against chloroquine-sensitive Plasmodium falciparum FCR3; type: functional, organism-based
[4] = test system: Plasmodium falciparum; assay: In vitro antimalarial activity against chloroquine-resistant Plasmodium falciparum K1; type: functional, organism-based
[5] = test system: FM3A; assay: Compound was tested for cytotoxicity against FM3A mouse mammary cells.; type: functional, cell-based
[6] = Selectivity is the ratio of antimalarial activity and cytotoxicity; type: functional
Procedure, shortened: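 Ratio of antimalarial activity to cytotoxicity, with cytotoxicity measured against FM3A mouse mammary cells.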

[7] = test system: Mus musculus; assay: Compound was tested for antimalarial activity against mice (Mus musculus) malaria parasite Plasmodium berghei in vivo mice (Mus musculus) and the samples were administarted intraperitoneally.; type: functional

| SMILES | ED90 [1] | ED50 ([1]; ip) | ED90 [2] | ED50 [2] | EC50 [3] | EC50 [4] | EC50 [5] | Selectivity [6] | ED90 [7] |
| --- | --- | --- | --- | --- | --- | --- | --- | --- | --- |
| C[C@@H]1CC[C@H]2[C@@H](C)C(=O)O[C@@H]3O[C@@]4(C)CC[C@@H]1[C@]32OO4 [ARTEMISININ] | 46 µM/kg | 17.7 µmol/kg | – | – | – | – | – | – | – |
| CCN(CC)CCCC(C)Nc1ccnc2cc(Cl)ccc12 (centres undefined) [CHLOROQUINE] | – | – | 9.4 µM/kg | 4.7 µmol/kg | 18 nM | 130 nM | 32000 nM | – | – |
| CC1(C)[C@@H](n2cnc3ccccc3c2=O)C(=O)C[C@@H]2[C@@H](O)CCCN21 | – | – | 19.4 µM/kg | 7.3 µmol/kg | 1.6 nM | 3 nM | 380 nM | 238 and 127 | – |
| CC1(C)[C@H](n2cnc3ccccc3c2=O)C(=O)C[C@H]2[C@@H](O)CCCN21 | – | – | – | 76 µmol/kg | 2.8 nM | 4.2 nM | 2400 nM | 857 and 571 | – |
| O=c1c2ccccc2ncn1CC1(O)C[C@@H]2NCCC[C@@H]2O1 (some centres undefined) [ISOFEBRIFUGINE] | – | – | – | – | 3.4 nM | 1.8 nM | 180 nM | 53 and 100 | 5 µM/kg |
| O=C(C[C@@H]1NCCC[C@H]1O)Cn1cnc2ccccc2c1=O (single isomer, unassigned) [FEBRIFUGINE] | – | – | 5 µM/kg | 1 µmol/kg | 0.7 nM | 1.2 nM | 170 nM | 243 and 142 | – |
